Assay results taken from BindingDB's records for doi:10.1016/j.ejmech.2020.112417 (University of Houston, 2020).

Molecular target: Nucleotide-binding oligomerization domain-containing protein 2 (Homo sapiens, UniProt Q9HC29)
Assay: Inhibition of human NOD2 expressed in HEK293 cells coexpressing NFkappaB-SEAP reporter measured after 7 to 9 hrs by HEKBIue reporter assay
In short: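 IC50 values reported as the mean of two or three determinations ± standard deviation.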

Sequence of Nucleotide-binding oligomerization domain-containing protein 2 (Q9HC29 whole entry, the tested form may be a part): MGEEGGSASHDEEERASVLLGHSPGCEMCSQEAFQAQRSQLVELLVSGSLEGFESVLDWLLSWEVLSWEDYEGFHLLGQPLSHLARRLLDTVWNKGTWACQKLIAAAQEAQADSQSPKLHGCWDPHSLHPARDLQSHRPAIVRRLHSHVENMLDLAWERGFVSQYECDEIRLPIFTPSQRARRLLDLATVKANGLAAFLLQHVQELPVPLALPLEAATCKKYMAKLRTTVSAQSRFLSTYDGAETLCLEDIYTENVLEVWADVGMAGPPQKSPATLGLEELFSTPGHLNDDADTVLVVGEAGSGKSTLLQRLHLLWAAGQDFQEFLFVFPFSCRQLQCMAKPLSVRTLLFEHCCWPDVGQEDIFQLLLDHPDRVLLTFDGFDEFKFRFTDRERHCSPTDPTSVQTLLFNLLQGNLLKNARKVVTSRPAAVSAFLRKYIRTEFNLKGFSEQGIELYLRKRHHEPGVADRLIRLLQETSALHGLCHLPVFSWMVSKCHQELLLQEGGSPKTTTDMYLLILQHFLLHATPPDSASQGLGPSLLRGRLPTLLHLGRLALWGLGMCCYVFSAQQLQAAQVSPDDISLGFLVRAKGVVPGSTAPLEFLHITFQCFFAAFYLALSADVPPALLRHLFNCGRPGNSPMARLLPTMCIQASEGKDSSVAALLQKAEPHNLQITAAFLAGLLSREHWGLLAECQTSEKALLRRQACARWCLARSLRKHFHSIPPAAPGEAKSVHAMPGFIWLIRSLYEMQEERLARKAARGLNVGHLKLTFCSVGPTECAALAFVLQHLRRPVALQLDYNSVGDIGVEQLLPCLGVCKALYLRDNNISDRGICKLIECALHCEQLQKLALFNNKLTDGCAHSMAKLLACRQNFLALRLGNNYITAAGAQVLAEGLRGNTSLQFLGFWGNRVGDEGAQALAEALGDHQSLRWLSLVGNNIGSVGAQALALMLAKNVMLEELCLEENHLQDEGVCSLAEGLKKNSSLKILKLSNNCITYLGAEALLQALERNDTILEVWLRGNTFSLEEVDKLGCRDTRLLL

| SMILES | IC50 [µM] |
| --- | --- |
| CCCS(=O)(=O)N1CCc2ccc(-c3cc(-c4ccc(N5CCNCC5)cc4)cnc3N)cc21 | 2.43 |
| CCCS(=O)(=O)Nc1cc(-c2cc(-c3ccc(N4CCNCC4)cc3)cnc2N)cc(OC)c1C | 3.35 |
| CCCS(=O)(=O)Nc1cc(OC)cc(-c2cc(-c3ccc(N4CCNCC4)cc3)cnc2C)c1 | 2.67 |
| CCS(=O)(=O)Nc1cc(OC)cc(-c2cc(-c3ccc(N4CCNCC4)cc3)cnc2C)c1 | 5.24 |
| CCCS(=O)(=O)Nc1cc(-c2cc(-c3ccc(N4CCNCC4)cc3)cnc2N)ccc1O | > 5 |
| CCCS(=O)(=O)Nc1cc(-c2cc(-c3ccc(N4CCNCC4)cc3)cnc2N)ccc1C | 1.06 |
| CCCS(=O)(=O)Nc1cc(-c2cc(-c3ccc(N4CCNCC4)cc3)cnc2N)cc2c1OCCO2 | 2.46 |
| CCCS(=O)(=O)Nc1cc(-c2cc(-c3ccc(N4CCNCC4)cc3)cnc2C)cc(F)c1OC | 2.56 |
| COc1cc(NS(C)(=O)=O)cc(-c2cc(-c3ccc(N4CCNCC4)cc3)cnc2C)c1 | 3.71 |
| CCCS(=O)(=O)NCc1cc(-c2cc(-c3ccc(N4CCNCC4)cc3)cnc2N)ccc1OC | 1.29 |
| CCCS(=O)(=O)Nc1cc(-c2cc(-c3cccc(S(C)(=O)=O)c3)cnc2N)ccc1OC | 2.66 |
| CCCS(=O)(=O)Nc1ccc(-c2cc(-c3ccc(N4CCNCC4)cc3)cnc2C)cc1OC | 2.94 |

Compounds with a lower IC50, results first:

| IC50 [µM] | SMILES |
| --- | --- |
| 0.39 | COc1cc(NS(C)(=O)=O)cc(-c2cc(-c3ccc(N4CCNCC4)cc3)cnc2N)c1 |
| 0.121 | COc1cc(NS(=O)(=O)C(C)C)cc(-c2cc(-c3ccc(N4CCNCC4)cc3)cnc2N)c1 |
| 0.323 | CC(C)Oc1cc(NS(=O)(=O)C(C)C)cc(-c2cc(-c3ccc(N4CCNCC4)cc3)cnc2N)c1 |
| 0.595 | COc1cc(-c2cc(-c3ccc(N4CCNCC4)cc3)cnc2N)cc(F)c1OC |
| 0.016 | CCCS(=O)(=O)Nc1cc(-c2cc(-c3cccc(N4CCNCC4)c3)cnc2N)cc(F)c1OC |
| 0.42 | CCCS(=O)(=O)Nc1cc(-c2cc(-c3ccc(N4CCNCC4)cc3)cnc2N)ccc1OC |
| 0.352 | CCCS(=O)(=O)Nc1cc(-c2cncc(-c3ccc(N4CCNCC4)cc3)c2)cc(F)c1OC |
| 0.053 | COc1cc(NS(=O)(=O)c2ccccc2)cc(-c2cc(-c3ccc(N4CCNCC4)cc3)cnc2N)c1 |
| 1.01 | CCCS(=O)(=O)N1CCOc2ccc(-c3cc(-c4ccc(N5CCNCC5)cc4)cnc3N)cc21 |
| 0.243 | CCCS(=O)(=O)Nc1cc(OC)cc(-c2cc(-c3ccc(N4CCNCC4)cc3)cnc2N)c1 |
| 0.026 | CCCS(=O)(=O)Nc1cc(-c2cc(-c3ccc(N4CCNCC4)cc3)cnc2N)cc(F)c1OC |
| 0.523 | COc1cc(NS(=O)(=O)C(C)C)cc(-c2cc(-c3ccc(N4CCNCC4)cc3)cnc2C)c1 |
| 0.001 | CCCS(=O)(=O)Nc1cc(-c2cc(-c3ccc(N4CCNCC4)cc3)cnc2N)cc(OC)c1OC |
| 0.046 | CCOc1cc(NS(=O)(=O)C(C)C)cc(-c2cc(-c3ccc(N4CCNCC4)cc3)cnc2N)c1 |
| 0.046 | CCCS(=O)(=O)Nc1cc(-c2cc(-c3ccc(N4CCNCC4)cc3)cnc2N)cc(Cl)c1OC |
| 0.129 | CCCS(=O)(=O)Nc1cc(-c2cc(-c3ccc(N4CCNCC4)cc3)cnc2N)cc(C)c1OC |
